A short description of data set [1]: Inhibition of Smt-tagged S-nitrosoglutathione reductase expressed in Escherichia coli using […] as substrate for 3 mins by spectrophotometric analysis. The settings on record: read-out: IC50.
For data set [2], the target named is Muscarinic acetylcholine receptor M1 (Homo sapiens) (UniProt P11229). The data set can be described thus: Inhibition of M1 receptor at 10 uM by radioligand displacement assay. The method in brief: (§1)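 Off-target radioligand binding panel. Test compound at 10 µM. Each assay had at least 6 control wells, with or without vehicle, for soluble compounds. Values are percent inhibition of radioligand binding. ≥50% inhibition was scored as a positive response.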
Chain of Muscarinic acetylcholine receptor M1 (Homo sapiens) (P11229 whole entry): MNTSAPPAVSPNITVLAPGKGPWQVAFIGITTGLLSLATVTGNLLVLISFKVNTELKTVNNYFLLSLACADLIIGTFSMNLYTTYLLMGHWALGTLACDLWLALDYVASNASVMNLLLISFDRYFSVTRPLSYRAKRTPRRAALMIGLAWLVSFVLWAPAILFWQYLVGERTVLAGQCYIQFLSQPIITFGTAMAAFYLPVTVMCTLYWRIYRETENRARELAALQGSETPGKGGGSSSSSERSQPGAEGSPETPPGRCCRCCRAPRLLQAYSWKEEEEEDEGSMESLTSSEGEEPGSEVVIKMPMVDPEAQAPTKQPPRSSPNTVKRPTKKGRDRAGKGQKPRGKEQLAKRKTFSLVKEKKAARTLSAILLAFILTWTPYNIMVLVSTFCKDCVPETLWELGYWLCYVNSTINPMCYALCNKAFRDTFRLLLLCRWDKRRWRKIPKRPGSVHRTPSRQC
Background: Displacement assays read how much labelled ligand stays bound in the presence of the test substance.

Data set [3] concerns the target 5-hydroxytryptamine receptor 2A (Homo sapiens) (UniProt P28223). The data set can be described thus: Inhibition of 5HT2A receptor at 10 uM by radioligand displacement assay. The essentials: as §1
The target in data set [4] is 5-hydroxytryptamine receptor 5A (Homo sapiens) (UniProt P47898). The data set can be described thus: Inhibition of 5HT5A receptor at 10 uM by radioligand displacement assay. The essentials: as §1
Chain of 5-hydroxytryptamine receptor 5A (Homo sapiens) (P47898 whole entry): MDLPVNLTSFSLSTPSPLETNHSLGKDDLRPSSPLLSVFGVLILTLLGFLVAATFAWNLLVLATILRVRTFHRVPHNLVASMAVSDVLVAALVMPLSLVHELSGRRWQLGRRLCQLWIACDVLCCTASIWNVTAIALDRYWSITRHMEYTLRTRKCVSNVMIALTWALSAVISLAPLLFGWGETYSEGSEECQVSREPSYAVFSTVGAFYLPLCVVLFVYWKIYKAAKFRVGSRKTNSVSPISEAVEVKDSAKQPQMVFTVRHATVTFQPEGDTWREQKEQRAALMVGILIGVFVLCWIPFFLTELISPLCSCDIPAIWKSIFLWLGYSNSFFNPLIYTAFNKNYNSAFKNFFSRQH
For data set [5], the target named is Muscarinic acetylcholine receptor M3 (Homo sapiens) (UniProt P20309). Nature of the data set: Inhibition of M3 receptor at 10 uM by radioligand displacement assay. The essentials:
as §1

For data set [6], the target named is Mu-type opioid receptor (Homo sapiens) (UniProt P35372). Nature of the data set: Inhibition of Mu opioid receptor at 10 uM by radioligand displacement assay. The method in brief:
as §1

In another data set the test system is A549. The data set can be described thus: Cytotoxicity against human A549 cells after 48 hrs by MTS assay. The data set is classed as cell-based. As to conditions: A549, 48 h. A general note: Tetrazolium assays rely on reduction of a dye to a coloured formazan, in cell work by metabolically active cells.
The target of data set [7] is Histamine H1 receptor (Homo sapiens) (UniProt P35367). Nature of the data set: Inhibition of H1 receptor at 10 uM by radioligand displacement assay. The essentials: as §1
Chain of Histamine H1 receptor (Homo sapiens) (P35367 whole entry): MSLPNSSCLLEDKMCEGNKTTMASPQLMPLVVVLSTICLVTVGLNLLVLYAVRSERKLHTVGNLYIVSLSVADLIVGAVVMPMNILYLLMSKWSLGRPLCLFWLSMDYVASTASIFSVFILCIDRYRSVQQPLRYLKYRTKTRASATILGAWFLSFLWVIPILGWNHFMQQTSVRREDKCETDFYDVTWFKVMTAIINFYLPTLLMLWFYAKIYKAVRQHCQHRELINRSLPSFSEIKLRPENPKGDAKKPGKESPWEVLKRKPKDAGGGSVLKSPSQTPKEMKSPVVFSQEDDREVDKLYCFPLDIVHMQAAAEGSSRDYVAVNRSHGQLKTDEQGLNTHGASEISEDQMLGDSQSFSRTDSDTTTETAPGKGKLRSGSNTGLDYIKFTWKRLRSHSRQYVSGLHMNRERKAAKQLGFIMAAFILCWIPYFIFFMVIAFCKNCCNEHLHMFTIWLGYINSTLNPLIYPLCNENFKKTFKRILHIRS
Data set [8] in a line: Inhibition of GABA receptor at 10 uM by radioligand displacement assay. The essentials: as §1
Data set [9] has as its target D(1A) dopamine receptor (Homo sapiens) (UniProt P21728). Nature of the data set: Inhibition of dopamine D1 receptor at 10 uM by radioligand displacement assay. The method in brief: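 Off-target panel: radioligand binding to each receptor, channel or transporter with test compound at 10 µM; activity reported as percent inhibition of specific binding. At least 6 control wells with or without vehicle per assay. Inhibition of 50% or greater counted as a positive response.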

In data set [10] the target is Neurotensin receptor type 1 (Homo sapiens) (UniProt P30989). Nature of the data set: Inhibition of NTS1 receptor at 10 uM by radioligand displacement assay. The method in brief: as §1
Chain of Neurotensin receptor type 1 (Homo sapiens) (P30989 whole entry): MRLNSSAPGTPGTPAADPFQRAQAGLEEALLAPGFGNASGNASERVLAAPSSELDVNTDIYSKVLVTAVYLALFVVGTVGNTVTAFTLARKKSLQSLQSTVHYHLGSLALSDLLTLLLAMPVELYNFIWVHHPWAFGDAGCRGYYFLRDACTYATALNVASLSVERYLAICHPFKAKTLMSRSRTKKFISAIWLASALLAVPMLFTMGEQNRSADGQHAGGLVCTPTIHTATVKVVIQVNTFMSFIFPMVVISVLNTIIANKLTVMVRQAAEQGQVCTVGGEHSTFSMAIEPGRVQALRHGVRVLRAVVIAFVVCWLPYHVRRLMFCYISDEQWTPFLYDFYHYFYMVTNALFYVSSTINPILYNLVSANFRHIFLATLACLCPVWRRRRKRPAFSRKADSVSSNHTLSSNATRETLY
Data set [11] addresses B2 bradykinin receptor (Homo sapiens) (UniProt P30411). The data set can be described thus: Inhibition of B2 receptor at 10 uM by radioligand displacement assay. The method in brief: as §1
The target of data set [12] is Adenosine receptor A1 (Homo sapiens) (UniProt P30542). Nature of the data set: Inhibition of adenosine A1 receptor at 10 uM by radioligand displacement assay. The method in brief: as §1
Chain of Adenosine receptor A1 (Homo sapiens) (P30542 whole entry): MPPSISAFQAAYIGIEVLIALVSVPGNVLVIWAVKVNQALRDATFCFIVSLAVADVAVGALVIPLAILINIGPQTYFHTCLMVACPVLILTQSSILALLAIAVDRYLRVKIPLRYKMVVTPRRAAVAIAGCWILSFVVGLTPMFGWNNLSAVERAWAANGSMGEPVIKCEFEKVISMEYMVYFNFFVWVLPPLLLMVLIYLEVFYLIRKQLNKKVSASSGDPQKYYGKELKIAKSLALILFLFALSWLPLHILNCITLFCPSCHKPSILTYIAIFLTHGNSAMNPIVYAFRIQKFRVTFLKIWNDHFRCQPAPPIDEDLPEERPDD
The target of data set [13] is 5-hydroxytryptamine receptor 7 (Homo sapiens) (UniProt P34969). Nature of the data set: Inhibition of 5HT7 receptor at 10 uM by radioligand displacement assay. The essentials:
as §1

In data set [14] the test system is Mus musculus. Nature of the data set: Toxicity in CD1 mouse assessed as adverse effect in spleen at 50 mg/kg, iv qd administered for 5 days. The data set is classed as organism-based. Further details: dose 50 mg/kg, route intravenous. The settings on record: in vivo, 120 h. The essentials:
(§2)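 Male CD-1 mice dosed IV once daily for 5 days at 1, 10 or 50 mg/kg. Toxicity judged by histology of liver, spleen and thymus, and a no-observed-adverse-effect level (NOAEL) derived from the study.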

Data set [15] has as its system Mus musculus. The data set can be described thus: Toxicity in CD1 mouse assessed as adverse effect in thymus at 50 mg/kg, iv qd administered for 5 days. The data set is classed as organism-based. As to conditions: in vivo, 120 h. On the set-up: dose 50 mg/kg, route intravenous. The essentials:
as §2

Data set [16] deals with Mus musculus. Nature of the data set: Toxicity in CD1 mouse assessed as adverse effect in liver at 10 mg/kg, iv qd administered for 5 days. The data set is classed as organism-based. Further details: dose 10 mg/kg, route intravenous. As to conditions: in vivo, 120 h. The method in brief: as §2
For data set [17], the system named is Mus musculus. The data set can be described thus: Toxicity in CD1 mouse assessed as adverse effect in thymus at 10 mg/kg, iv qd administered for 5 days. The data set is classed as organism-based. On the set-up: dose 10 mg/kg, route intravenous. As to conditions: in vivo, 120 h. The essentials:
as §2

For data set [18], the system named is Mus musculus. The data set can be described thus: Antiasthamatic activity against ovalbumin-induced asthma in ovalbumin-sensitized BALB/c mouse assessed as inhibition of methacholine-induced bronchoconstriction at 1 mg/kg, iv administered 24 hrs prior to methacholine-challenge by plethysmography. Type of data set: functional, organism-based. Further details: dose 1 mg/kg. The method in brief: (§3)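 Mice made asthmatic by ovalbumin exposure. A single 1 mg/kg IV dose was given 24 h before aerosolized methacholine challenge. Controls received IV PBS vehicle or three inhaled doses of Combivent (5.2 mg/kg albuterol + 0.9 mg/kg ipratropium) at 48, 24 and 1 h before challenge. Bronchoconstriction was read by whole-body plethysmography, and eosinophils were counted in BALF. Data are mean ± SEM, 10 mice per group.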

For data set [19], the system named is Mus musculus. Nature of the data set: Toxicity in CD1 mouse assessed as adverse effect in thymus iv qd administered for 5 days. The settings on record: in vivo, 120 h.
A short description of data set [20]: Toxicity in iv dosed CD1 mouse administered qd for 5 days. The data set is classed as organism-based. The settings on record: in vivo. The method in brief:
as §2

Data set [21] deals with Mus musculus. The data set can be described thus: Toxicity in CD1 mouse assessed as adverse effect in liver at 50 mg/kg, iv qd administered for 5 days. On the set-up: dose 50 mg/kg, route intravenous. The data set is classed as organism-based. As to conditions: in vivo, 120 h. The method in brief: as §2
For data set [22], the system named is Mus musculus. Nature of the data set: Toxicity in CD1 mouse assessed as adverse effect in spleen at 10 mg/kg, iv qd administered for 5 days. On the set-up: dose 10 mg/kg, route intravenous. Type of data set: organism-based. The settings on record: in vivo, 120 h. The method in brief: as §2
Data set [23] has as its system Mus musculus. The data set can be described thus: Antiasthamatic activity against ovalbumin-induced asthma in ovalbumin-sensitized BALB/c mouse assessed as inhibition of methacholine-induced eosinophil infiltration in bronchoalveolar lavage fluid at 1 mg/kg, iv administered 24 hrs prior to methacholine-challenge by light microscopy. As to conditions: Lung. The data set is classed as functional, organism-based. Further details: dose 1 mg/kg. The essentials: as §3

Structures are written as SMILES. Activity calls are given as the source filed them. No cut-off for these calls is given here. Where only a bound is given, the exact number is not on record here.

The IC50 is the point on the concentration scale where inhibition reaches its midpoint. Usually NOAEL stands for the highest dose or exposure tested at which no adverse effect was seen.

Chain of D(1A) dopamine receptor (Homo sapiens) (P21728 whole entry): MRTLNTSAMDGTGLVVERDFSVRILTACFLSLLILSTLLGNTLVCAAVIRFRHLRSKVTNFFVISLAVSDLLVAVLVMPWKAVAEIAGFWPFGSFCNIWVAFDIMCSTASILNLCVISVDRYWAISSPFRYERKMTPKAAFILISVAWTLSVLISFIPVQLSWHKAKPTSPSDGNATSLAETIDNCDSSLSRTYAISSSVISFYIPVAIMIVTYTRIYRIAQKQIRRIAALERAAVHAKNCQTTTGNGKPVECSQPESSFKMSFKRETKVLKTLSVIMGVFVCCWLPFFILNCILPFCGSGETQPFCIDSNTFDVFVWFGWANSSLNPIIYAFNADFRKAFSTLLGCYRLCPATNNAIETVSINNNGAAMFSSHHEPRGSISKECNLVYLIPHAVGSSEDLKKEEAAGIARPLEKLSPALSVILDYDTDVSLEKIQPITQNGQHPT
Chain of B2 bradykinin receptor (Homo sapiens) (P30411 whole entry): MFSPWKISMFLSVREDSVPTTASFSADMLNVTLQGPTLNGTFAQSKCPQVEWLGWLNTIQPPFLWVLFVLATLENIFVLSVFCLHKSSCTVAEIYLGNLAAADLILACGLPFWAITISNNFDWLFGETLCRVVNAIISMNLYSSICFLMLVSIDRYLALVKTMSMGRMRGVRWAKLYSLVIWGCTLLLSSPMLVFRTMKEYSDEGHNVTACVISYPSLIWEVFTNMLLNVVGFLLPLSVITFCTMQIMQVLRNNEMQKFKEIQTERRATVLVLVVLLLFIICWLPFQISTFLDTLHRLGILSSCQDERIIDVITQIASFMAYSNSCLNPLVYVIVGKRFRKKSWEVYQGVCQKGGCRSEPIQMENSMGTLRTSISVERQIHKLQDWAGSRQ
Chain of Muscarinic acetylcholine receptor M3 (Homo sapiens) (P20309 whole entry, looked up): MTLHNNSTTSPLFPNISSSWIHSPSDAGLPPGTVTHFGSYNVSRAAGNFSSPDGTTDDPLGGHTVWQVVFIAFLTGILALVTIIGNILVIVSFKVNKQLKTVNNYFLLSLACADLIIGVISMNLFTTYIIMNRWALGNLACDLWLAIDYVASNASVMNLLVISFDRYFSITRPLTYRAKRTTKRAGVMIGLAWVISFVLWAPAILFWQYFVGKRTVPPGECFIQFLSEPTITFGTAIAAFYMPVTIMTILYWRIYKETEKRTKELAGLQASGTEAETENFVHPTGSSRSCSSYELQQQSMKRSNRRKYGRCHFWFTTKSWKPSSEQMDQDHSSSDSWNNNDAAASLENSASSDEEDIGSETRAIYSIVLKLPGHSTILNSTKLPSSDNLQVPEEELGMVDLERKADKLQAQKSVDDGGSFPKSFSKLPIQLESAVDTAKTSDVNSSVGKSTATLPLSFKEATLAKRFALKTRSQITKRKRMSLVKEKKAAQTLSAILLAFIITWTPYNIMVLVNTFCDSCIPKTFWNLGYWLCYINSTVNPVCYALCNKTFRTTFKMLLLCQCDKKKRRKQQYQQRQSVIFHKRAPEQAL
Chain of 5-hydroxytryptamine receptor 7 (Homo sapiens) (P34969 whole entry): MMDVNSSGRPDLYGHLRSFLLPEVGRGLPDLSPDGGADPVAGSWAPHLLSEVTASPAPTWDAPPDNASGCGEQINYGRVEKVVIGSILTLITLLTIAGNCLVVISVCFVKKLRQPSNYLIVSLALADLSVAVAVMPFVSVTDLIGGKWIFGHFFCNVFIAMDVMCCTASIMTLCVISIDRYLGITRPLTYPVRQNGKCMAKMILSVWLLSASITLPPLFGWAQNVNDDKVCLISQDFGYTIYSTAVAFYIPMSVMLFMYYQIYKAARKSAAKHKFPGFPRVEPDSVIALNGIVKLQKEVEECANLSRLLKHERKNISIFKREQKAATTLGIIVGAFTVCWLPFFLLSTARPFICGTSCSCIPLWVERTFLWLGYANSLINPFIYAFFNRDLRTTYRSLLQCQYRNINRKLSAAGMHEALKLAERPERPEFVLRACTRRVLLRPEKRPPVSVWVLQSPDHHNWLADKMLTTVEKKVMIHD
Chain of 5-hydroxytryptamine receptor 2A (Homo sapiens) (P28223 whole entry): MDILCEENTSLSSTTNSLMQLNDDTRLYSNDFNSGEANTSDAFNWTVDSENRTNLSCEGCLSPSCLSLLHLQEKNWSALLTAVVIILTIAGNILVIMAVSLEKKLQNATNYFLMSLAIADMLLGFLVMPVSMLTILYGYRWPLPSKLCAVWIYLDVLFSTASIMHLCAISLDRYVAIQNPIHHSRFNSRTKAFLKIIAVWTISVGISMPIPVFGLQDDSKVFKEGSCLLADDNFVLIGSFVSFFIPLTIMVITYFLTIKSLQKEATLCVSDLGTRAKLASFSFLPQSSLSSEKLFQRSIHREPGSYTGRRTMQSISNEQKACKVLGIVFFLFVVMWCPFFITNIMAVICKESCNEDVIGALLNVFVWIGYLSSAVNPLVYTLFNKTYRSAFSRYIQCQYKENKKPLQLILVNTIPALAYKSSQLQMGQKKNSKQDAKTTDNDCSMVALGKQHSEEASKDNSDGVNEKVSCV
Chain of Mu-type opioid receptor (Homo sapiens) (P35372 whole entry): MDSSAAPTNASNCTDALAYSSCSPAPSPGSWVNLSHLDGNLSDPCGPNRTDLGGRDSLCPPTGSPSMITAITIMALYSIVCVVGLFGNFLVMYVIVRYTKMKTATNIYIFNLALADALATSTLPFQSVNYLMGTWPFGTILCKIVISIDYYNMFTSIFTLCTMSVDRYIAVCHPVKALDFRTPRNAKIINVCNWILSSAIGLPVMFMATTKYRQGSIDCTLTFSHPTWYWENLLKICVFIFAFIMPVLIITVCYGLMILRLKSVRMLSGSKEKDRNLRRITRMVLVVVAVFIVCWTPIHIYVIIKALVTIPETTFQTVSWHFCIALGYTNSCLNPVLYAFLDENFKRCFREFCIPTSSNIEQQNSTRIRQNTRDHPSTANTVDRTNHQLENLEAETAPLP

Turning to `Cc1cc(NS(C)(=O)=O)ccc1-n1c(CCC(=O)O)ccc1-c1ccc(-n2ccnc2)cc1`, the IC50 in data set [1] was 29 nM; in the data set on A549, above 150000 nM. Further, the inhibition entry in data set [2], in data set [3], in [4], in [5], in [6] and in [7] was “inactive” in each case. For the same compound, the inhibition result in data set [8], in data set [9], in data set [10], in data set [11], in data set [12] and in data set [13] was “inactive” each time.

On to `Cc1cc(NS(C)(=O)=O)ccc1-n1c(CCC(=O)O)ccc1-c1ccc(-n2ccnc2C)s1`, for which the IC50 in data set [1] was 43 nM; with A549 it was above 150000 nM. Also, the inhibition entry in [2], in data set [3], in [4], in data set [5], in data set [6] and in data set [7] was “inactive” each time. Moreover, the inhibition result in data set [8], in [9], in data set [10], in data set [11], in data set [12] and in [13] was “inactive” throughout. Besides, the Activity result in the data set with Mus musculus [14], in the data set on Mus musculus [15], with Mus musculus [16], in the data set with Mus musculus [17], with Mus musculus [19] and in the data set with Mus musculus [21] was “Toxic” each time. Besides, in the data set with Mus musculus [22], the Activity entry is given as “Toxic”. Further, the result with Mus musculus [18] and in the data set with Mus musculus [23] was Active. Also, the NOAEL at 120 h in data set [20] was 1 mg/kg/day.
